# Reference: ChEMBL document CHEMBL2434928, “New derivatives of salicylamides: Preparation and antimicrobial activity against various bacterial species” (2013)
# Tests used:
# Assay type in all cases: functional
# [1] = system: Pasteurella multocida; assay: Antimicrobial activity against Pasteurella multocida clinical isolate after 24 hrs by broth microdilution method
# Outline: (§1)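 Broth microdilution MIC in Mueller–Hinton broth, per modified NCCLS guidelines. Strains were grown on nutrient agar with 5% ovine blood. Colonies were suspended in PBS (pH 7.2–7.3), adjusted to 0.5 McFarland, then diluted 1:20 in MH broth. Compounds were in DMSO, ≤2.5% final. Drug-free, sterility and DMSO controls were included.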
# [2] = system: Bacillus cereus; assay: Antimicrobial activity against Bacillus cereus ATCC 14579 after 24 hrs by broth microdilution method; details: ATCC 14579, 24 h; outline: as §1
# [3] = system: Staphylococcus aureus; assay: Antimicrobial activity against methicillin-resistant Staphylococcus aureus 630 after 24 hrs by broth microdilution method; details: Staphylococcus aureus, 630, 24 h
# Outline: (§2)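 Colonies grown on nutrient agar with 5% ovine blood were suspended in PBS (pH 7.2–7.3), adjusted to 0.5 McFarland, and diluted 1:20 in Mueller–Hinton broth. Compounds were dissolved in DMSO (final ≤2.5%) and tested by NCCLS-modified broth microdilution with drug-free, sterility and broth+DMSO controls.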
# [4] = system: Staphylococcus aureus; assay: Antimicrobial activity against methicillin-resistant Staphylococcus aureus 3202 after 24 hrs by broth microdilution method; details: Staphylococcus aureus, 3202, 24 h; outline: as §2
# [5] = system: Staphylococcus aureus; assay: Antimicrobial activity against Staphylococcus aureus ATCC 29213 after 24 hrs by broth microdilution method; details: ATCC 29213, 24 h; outline: as §1
# [6] = system: Staphylococcus aureus; assay: Antimicrobial activity against methicillin-resistant Staphylococcus aureus 63718 after 24 hrs by broth microdilution method; details: Staphylococcus aureus, 63718, 24 h; outline: as §2
# [7] = system: Clostridium perfringens; assay: Antimicrobial activity against Clostridium perfringens CNCTC 5770 after 24 hrs by broth microdilution method; details: CNCTC 5770, 24 h
# Outline: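 Colonies grown on blood agar (nutrient agar, 5% ovine blood) were suspended in PBS pH 7.2–7.3, set to 0.5 McFarland, and diluted 1:20 in MH broth for the final inoculum. Compounds were in DMSO (≤2.5% final), tested by NCCLS-modified microdilution with drug-free, sterility and DMSO controls.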
# [8] = system: Mycolicibacterium smegmatis; assay: Antimycobacterial activity against Mycobacterium smegmatis ATCC 700084 after 3 days; details: ATCC 700084, 72 h
# Outline: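 Middlebrook 7H9 plus ADC broth microdilution MIC, with compounds in DMSO. Colonies were suspended in sterile water to 0.5 McFarland, then diluted 1:1000 in sterile water. Drug-free, sterility and DMSO controls were included. The visual read followed 3 days of static aerobic incubation at 37 °C in darkness.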
# [9] = system: Mycobacterium kansasii; assay: Antimycobacterial activity against Mycobacterium kansasii DSM 44162 after 7 days; details: DSM 44162, 168 h
# Outline: (§3)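 MIC by broth microdilution in Middlebrook 7H9 with ADC enrichment. Compounds were dissolved in DMSO. Inoculum: colonies in sterile water adjusted to 0.5 McFarland, then diluted 1:1000 in sterile water. Drug-free, sterility and medium+DMSO controls were included. Wells were read visually after static incubation in the dark.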
# [10] = system: Mycobacterium marinum; assay: Antimycobacterial activity against Mycobacterium marinum CAMP 5644 after 21 days; details: CAMP 5644, 504 h; outline: as §3
SMILES,MIC [1] [µM],MIC [2] [µM],MIC [3] [µM],MIC [4] [µM],MIC [5] [µM],MIC [6] [µM],MIC [7] [µM],MIC [8] [µM],MIC [9] [µM],MIC [10] [µM]
O=C(Nc1ccc(Cl)c(Cl)c1)c1cc(Cl)ccc1O,0.19,0.09,0.77,0.77,0.79,0.77,0.03,–,–,–
O=C(Nc1ccc(Cl)c(Cl)c1)c1ccc(Cl)cc1O,0.2,≤ 0.03,0.03,0.05,0.03,0.05,0.2,12.6,3.16,3.16
O=C(Nc1ccc([N+](=O)[O-])cc1)c1cc(Cl)ccc1O,0.03,0.85,0.85,1.71,0.85,1.71,1.71,13.7,≤ 0.43,3.42
O=C(Nc1ccc(Br)cc1)c1cc(Cl)ccc1O,0.19,0.38,0.76,0.76,0.76,0.76,3.06,24.5,6.12,12.2
O=C(Nc1ccc(C(F)(F)F)cc1)c1cc(Cl)ccc1O,0.2,0.1,0.2,0.2,0.03,0.1,1.58,12.7,1.58,≤ 0.4
COc1ccc(NC(=O)c2cc(Cl)ccc2O)cc1,28.8,> 921,> 921,> 921,> 921,> 921,> 921,–,–,–
COc1ccc(NC(=O)[C@@H](NC(=O)c2cc(Cl)ccc2O)C(C)C)cc1,> 679,> 679,> 679,> 679,> 679,> 679,> 679,–,–,–
Cc1ccc(NC(=O)[C@H](C)NC(=O)c2cc(Cl)ccc2O)cc1,> 769,> 769,> 769,> 769,> 769,> 769,> 769,–,–,–
CC(C)[C@H](NC(=O)c1cc(Cl)ccc1O)C(=O)Nc1ccc(C(F)(F)F)cc1,> 617,2.41,4.82,4.82,4.82,9.64,4.82,77.1,38.6,77.1
CC(C)[C@H](NC(=O)c1ccc(Cl)cc1O)C(=O)Nc1ccc(Br)cc1,> 601,2.34,9.39,9.39,9.39,18.8,9.39,150,75.2,150
CC(C)[C@H](NC(=O)c1ccc(Cl)cc1O)C(=O)Nc1ccc(Cl)c(Cl)c1,> 615,1.2,2.4,2.4,2.4,4.81,38.5,77,77,77
O=C(N[C@@H](Cc1ccccc1)C(=O)Nc1ccc(Cl)c(Cl)c1)c1ccc(Cl)cc1O,> 552,1.07,2.15,1.07,1.07,2.15,34.5,69,34.5,138
Cc1ccc(NC(=O)[C@H](Cc2ccccc2)NC(=O)c2cc(Cl)ccc2O)cc1,> 626,> 626,> 626,> 626,> 626,> 626,> 626,–,–,–
CC(C)[C@H](NC(=O)OCc1ccccc1)C(=O)Oc1ccc(Cl)cc1C(=O)Nc1ccccc1,> 517,> 517,–,–,> 517,–,–,–,–,–
Cc1ccc(NC(=O)c2cc(Cl)ccc2OC(=O)[C@H](C)NC(=O)OCc2ccccc2)cc1,2.14,7.13,–,–,34.3,–,–,> 548,17.1,68.5
Cc1ccc(NC(=O)c2cc(Cl)ccc2OC(=O)[C@@H](NC(=O)OCc2ccccc2)C(C)C)cc1,4.04,32.3,–,–,32.3,–,–,259,129,259
Cc1ccc(NC(=O)c2cc(Cl)ccc2OC(=O)[C@H](Cc2ccccc2)NC(=O)OCc2ccccc2)cc1,7.36,29.5,–,–,–,–,–,236,58.9,118
Cc1ccc(NC(=O)[C@@H](NC(=O)c2cc(Cl)ccc2O)C(C)C)cc1,88.7,22.2,> 709,88.7,88.7,> 709,88.7,> 709,88.7,355
CC(C)[C@H](NC(=O)OCc1ccccc1)C(=O)Oc1ccc(Cl)cc1C(=O)Nc1ccc(Br)cc1,0.89,1.78,1.78,1.78,3.57,3.57,3.57,57.2,14.3,14.3
O=C(N[C@@H](Cc1ccccc1)C(=O)Oc1ccc(Cl)cc1C(=O)Nc1ccc(Cl)c(Cl)c1)OCc1ccccc1,0.83,0.41,0.2,0.2,1.67,0.2,1.67,26.8,13.4,26.8
CC1(C)S[C@@H]2[C@H](NC(=O)[C@H](N)c3ccccc3)C(=O)N2[C@H]1C(=O)O [AMPICILLIN],1.43,> 45.8,> 45.8,> 45.8,5.72,> 45.8,< 0.72,–,–,–
O=C(O)c1cn(C2CC2)c2cc(N3CCNCC3)c(F)cc2c1=O [CIPROFLOXACIN],–,–,> 48.3,> 48.3,> 48.3,> 48.3,–,–,–,–
NNC(=O)c1ccncc1 [ISONIAZID],–,–,–,–,–,–,–,117,–,467
